# According to ChEMBL document CHEMBL3994633, “Exploration of phenylpropanoic acids as agonists of the free fatty acid receptor 4 (FFA4): Identification of an orally efficacious FFA4 agonist” (Bioorg Med Chem Lett, 2017):
# Residue numbers refer to the chain shown, from its start.
# How the values were obtained:
# [1] = biological target: T1, Free fatty acid receptor 4 (Mus musculus) (UniProt Q7TMA4); experiment: Agonist activity at mouse FFA4 receptor relative to control
# T1 sequence (whole entry): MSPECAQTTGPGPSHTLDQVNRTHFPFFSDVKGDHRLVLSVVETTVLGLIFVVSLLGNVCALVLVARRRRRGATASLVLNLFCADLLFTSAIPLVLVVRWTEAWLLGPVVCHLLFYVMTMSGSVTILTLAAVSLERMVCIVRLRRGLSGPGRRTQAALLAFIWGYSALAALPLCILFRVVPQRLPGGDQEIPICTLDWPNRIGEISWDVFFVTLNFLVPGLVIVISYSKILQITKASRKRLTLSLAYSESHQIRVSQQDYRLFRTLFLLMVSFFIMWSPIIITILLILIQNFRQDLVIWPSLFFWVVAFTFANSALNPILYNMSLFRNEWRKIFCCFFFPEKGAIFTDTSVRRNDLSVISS
# [2] = biological target: T2, Free fatty acid receptor 4 (Rattus norvegicus) (UniProt Q2AC31); experiment: Agonist activity at rat FFA4 receptor relative to control
# T2 sequence (whole entry): T1 sequence (whole entry) with H15R, L17P, V42L, A66V, A75V, N328S, D348E, V351I, S361T
# [3] = Clearance in C57BL/6J mouse at 4.2 mg/kg, iv; assay type: ADME, organism-based; conditions: in vivo
# In short: (§1)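 C57BL/6J mice (n = 2) dosed intravenously at 3 or 4.2 mg/kg. Clearance (mL/min/kg) and AUC (hr*ng/mL) derived from plasma concentrations.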
# [4] = biological target: T3, Free fatty acid receptor 2 (Homo sapiens) (UniProt O15552); experiment: Agonist activity at human FFA2 receptor by FLIPR assay relative to control
# T3 sequence (whole entry): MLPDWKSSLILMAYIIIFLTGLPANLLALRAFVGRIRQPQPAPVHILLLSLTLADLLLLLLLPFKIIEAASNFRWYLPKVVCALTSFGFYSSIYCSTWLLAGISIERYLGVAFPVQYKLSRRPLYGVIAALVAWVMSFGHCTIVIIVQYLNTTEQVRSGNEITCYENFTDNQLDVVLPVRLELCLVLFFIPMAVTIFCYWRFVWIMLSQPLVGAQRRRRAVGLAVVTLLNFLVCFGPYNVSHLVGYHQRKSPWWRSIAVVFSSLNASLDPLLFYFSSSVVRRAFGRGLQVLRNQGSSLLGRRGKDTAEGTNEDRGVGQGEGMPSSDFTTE
# In short: (§2)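 Human FFA2 or FFA3 agonism tested in FLIPR-based full-curve functional assays. EC50 (nM) and max response (%) reported.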
# [5] = biological target: T4, Free fatty acid receptor 4 (Rattus norvegicus, UniProt Q2AC31); experiment: Agonist activity at rat FFA4 receptor
# T4 sequence (Q2AC31 whole entry): T1 sequence (whole entry) with H15R, L17P, V42L, A66V, A75V, N328S, D348E, V351I, S361T
# Mus musculus [6] = experiment: Antidiabetic activity in db/db mouse assessed as reduction in HbA1c level at 100 mg/kg, po bid after 2 weeks relative to control; assay type: functional; parameters: scale not given: the % may be the effect or the level left
# In short: (§3)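 Fed db/db mice given vehicle or 100 mg/kg orally twice daily for 2 weeks. Blood glucose measured before treatment and after 1 and 2 weeks; HbA1c measured before and after 2 weeks.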
# [7] = Cmax in C57BL/6J mouse at 10 mg/kg, po; assay type: ADME, organism-based; parameters: dose 10 mg/kg, route oral; conditions: in vivo
# In short: (§4)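 C57BL/6J mice (n = 2), single oral dose of 10 mg/kg given as a suspension in 0.5% HMPC: 0.1% Tween. Plasma Cmax and AUC (hr*ng/mL) measured; %F calculated against the IV leg.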
# [8] = biological target: T5, Free fatty acid receptor 1 (Homo sapiens, UniProt O14842); experiment: Agonist activity at human FFA1 receptor expressed in human U2OS cells co-expressing Galpha16 assessed as calcium mobilization by Fluo-4 dye based FLIPR assay; assay type: functional, cell-based; conditions: read-out: EC50
# In short: (§5)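 U2OS cells transiently expressing human FFA1 or FFA4. Agonism measured from a ten-point dose-response curve with FLIPR readout, giving EC50 (nM) and efficacy (% max response). Values are means of three experiments.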
# Mus musculus [9] = experiment: Antidiabetic activity in db/db mouse assessed as plasma glucose level at 100 mg/kg, po bid after 2 weeks (reference value: 276 mg/dl); assay type: functional; in short: as §3
# [10] = biological target: Free fatty acid receptor 1 (Mus musculus) (UniProt Q76JU9); experiment: Agonist activity at mouse FFA1 receptor relative to control
# [11] = biological target: Free fatty acid receptor 1 (Rattus norvegicus, UniProt Q8K3T4); experiment: Agonist activity at rat FFA1 receptor
# [12] = Oral bioavailability in C57BL/6J mouse at 10 mg/kg; assay type: ADME, organism-based; conditions: in vivo; in short: as §4
# Rattus norvegicus [13] = experiment: Antidiabetic activity in ZDF rat assessed as plasma glucose level at 10 mg/kg bid for 14 days (reference value: 192 mg/dl); assay type: functional
# [14] = AUC in C57BL/6J mouse at 10 mg/kg, po; assay type: ADME, organism-based; conditions: in vivo; in short: as §4
# [15] = biological target: T6, Free fatty acid receptor 4 (Mus musculus, UniProt Q7TMA4); experiment: Agonist activity at mouse FFA4 receptor
# T6 sequence (Q7TMA4 whole entry): T1 sequence (whole entry)
# [16] = biological target: T5, Free fatty acid receptor 1; experiment: Agonist activity at human FFA1 receptor expressed in human U2OS cells co-expressing Galpha16 assessed as calcium mobilization by Fluo-4 dye based FLIPR assay relative to GSK137647A; assay type: functional, cell-based; in short: as §5
# [17] = biological target: T7, Free fatty acid receptor 4 (Homo sapiens) (UniProt Q5NUL3); experiment: Agonist activity at human FFA4 receptor expressed in human U2OS cells co-expressing Galpha16 assessed as calcium mobilization by Fluo-4 dye based FLIPR assay relative to GSK137647A; assay type: functional, cell-based; in short: as §5
# T7 sequence (whole entry): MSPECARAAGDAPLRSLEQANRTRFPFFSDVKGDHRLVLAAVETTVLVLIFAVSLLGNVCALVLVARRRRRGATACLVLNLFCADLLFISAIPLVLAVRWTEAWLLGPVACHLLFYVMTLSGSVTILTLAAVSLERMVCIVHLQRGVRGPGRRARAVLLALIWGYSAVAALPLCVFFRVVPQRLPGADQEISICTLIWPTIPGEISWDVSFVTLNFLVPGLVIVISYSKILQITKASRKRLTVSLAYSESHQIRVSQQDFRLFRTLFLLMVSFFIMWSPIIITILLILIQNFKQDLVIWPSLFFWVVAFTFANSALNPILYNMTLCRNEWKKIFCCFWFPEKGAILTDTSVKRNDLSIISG
# [18] = biological target: T8, Free fatty acid receptor 3 (Homo sapiens, UniProt O14843); experiment: Agonist activity at human FFA3 receptor by FLIPR assay; in short: as §2
# T8 sequence (O14843 whole entry): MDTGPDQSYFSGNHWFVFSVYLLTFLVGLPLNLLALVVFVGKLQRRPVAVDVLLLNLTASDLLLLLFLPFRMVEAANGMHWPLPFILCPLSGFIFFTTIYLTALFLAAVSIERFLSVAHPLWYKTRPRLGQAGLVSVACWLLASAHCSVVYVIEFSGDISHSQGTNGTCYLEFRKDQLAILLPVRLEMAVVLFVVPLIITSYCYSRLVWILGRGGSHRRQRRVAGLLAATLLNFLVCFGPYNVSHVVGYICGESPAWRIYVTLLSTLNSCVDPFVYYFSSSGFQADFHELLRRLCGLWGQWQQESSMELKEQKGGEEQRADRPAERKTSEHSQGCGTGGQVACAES
# [19] = Half life in C57BL/6J mouse at 10 mg/kg, po; assay type: ADME, organism-based; conditions: in vivo
# Mus musculus [20] = species: Mus musculus; experiment: Selectivity ratio of EC50 for mouse FFA1 receptor to EC50 for mouse FFA4 receptor
# [21] = Protein binding in human plasma; assay type: ADME, cell-free; conditions: read-out: PPB
# [22] = AUC in C57BL/6J mouse at 4.2 mg/kg, iv; assay type: ADME, organism-based; conditions: in vivo; in short: as §1
# [23] = biological target: T9, Free fatty acid receptor 4 (Homo sapiens, UniProt Q5NUL3); experiment: Agonist activity at human FFA4 receptor expressed in human U2OS cells co-expressing Galpha16 assessed as calcium mobilization by Fluo-4 dye based FLIPR assay; assay type: functional, cell-based; in short: as §5
# T9 sequence (Q5NUL3 whole entry): T7 sequence (whole entry)
# [24] = biological target: T10, Free fatty acid receptor 2 (Homo sapiens, UniProt O15552); experiment: Agonist activity at human FFA2 receptor by FLIPR assay; in short: as §2
# T10 sequence (O15552 whole entry): T3 sequence (whole entry)
# Rattus norvegicus [25] = species: Rattus norvegicus; experiment: Selectivity ratio of EC50 for rat FFA1 receptor to EC50 for rat FFA4 receptor
# Homo sapiens = species: Homo sapiens; experiment: Selectivity ratio of EC50 for human FFA1 receptor expressed in human U2OS cells co-expressing Galpha16 to EC50 for human FFA4 receptor expressed in human U2OS cells co-expressing Galpha16; assay type: cell-based
# [26] = biological target: Free fatty acid receptor 1 (Mus musculus, UniProt Q76JU9); experiment: Agonist activity at mouse FFA1 receptor
# Rattus norvegicus [27] = experiment: Antidiabetic activity in ZDF rat assessed as plasma glucose level at 100 mg/kg bid for 14 days (reference value: 192 mg/dl); assay type: functional
# T5 sequence (O14842 whole entry): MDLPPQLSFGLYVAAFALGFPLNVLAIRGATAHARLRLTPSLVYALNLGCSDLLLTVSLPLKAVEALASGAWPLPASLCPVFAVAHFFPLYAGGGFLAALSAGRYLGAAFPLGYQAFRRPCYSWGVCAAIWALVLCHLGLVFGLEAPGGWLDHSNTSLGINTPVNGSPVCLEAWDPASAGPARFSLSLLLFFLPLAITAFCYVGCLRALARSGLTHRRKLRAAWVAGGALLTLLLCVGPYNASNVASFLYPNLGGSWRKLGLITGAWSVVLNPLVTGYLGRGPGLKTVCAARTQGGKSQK
# Chain of Free fatty acid receptor 1 (Mus musculus, UniProt Q76JU9) (Q76JU9 whole entry): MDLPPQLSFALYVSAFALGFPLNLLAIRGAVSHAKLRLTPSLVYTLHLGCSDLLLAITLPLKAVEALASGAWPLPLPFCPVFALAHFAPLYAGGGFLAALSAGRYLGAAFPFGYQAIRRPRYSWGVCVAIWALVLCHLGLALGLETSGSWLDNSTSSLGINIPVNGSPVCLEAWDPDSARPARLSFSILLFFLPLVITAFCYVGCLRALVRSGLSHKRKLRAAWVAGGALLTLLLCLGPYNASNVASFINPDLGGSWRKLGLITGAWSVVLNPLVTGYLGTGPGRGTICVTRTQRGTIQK
# Chain of Free fatty acid receptor 1 (Mus musculus) (Q76JU9 whole entry): as above
# Chain of Free fatty acid receptor 1 (Rattus norvegicus, UniProt Q8K3T4) (Q8K3T4 whole entry): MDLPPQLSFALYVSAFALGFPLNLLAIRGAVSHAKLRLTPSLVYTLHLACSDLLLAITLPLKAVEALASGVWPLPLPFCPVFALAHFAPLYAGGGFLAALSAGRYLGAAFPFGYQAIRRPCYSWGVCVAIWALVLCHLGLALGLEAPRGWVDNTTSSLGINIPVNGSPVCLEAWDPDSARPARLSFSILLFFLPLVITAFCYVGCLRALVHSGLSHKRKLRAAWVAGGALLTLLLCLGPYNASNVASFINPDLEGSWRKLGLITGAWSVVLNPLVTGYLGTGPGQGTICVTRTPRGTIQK
structure (smiles),measurement,setting,value
COc1ccc(C(F)(F)F)cc1COc1ccc(CCC(=O)O)cc1C,%max,[1],108%
same,%max,[2],110%
same,clearance,[3],20 mL/min/kg
same,%max,[4],59%
same,EC50,[5],0.23 µM
same,Activity,Mus musculus [6],1.6%
same,Cmax,[7],6780 ng/mL
same,EC50,[8],11.8 µM
same,Activity,Mus musculus [9],106 mg/dL
same,%max,[10],83%
same,EC50,[11],> 30 µM
same,bioavailability,[12],110%
same,Activity,Rattus norvegicus [13],151 mg/dL
same,AUC,[14],9440 ng·h/mL
same,EC50,[15],0.07 µM
same,%max,[16],105%
same,%max,[17],124%
same,EC50,[18],> 50 µM
same,half-life,[19],1.7 h
same,Ratio EC50,Mus musculus [20],> 85
same,fraction unbound,[21],0.001
same,AUC,[22],3620 ng·h/mL
same,EC50,[23],0.299 µM
same,EC50,[24],25.3 µM
same,Ratio EC50,Rattus norvegicus [25],> 85
same,Ratio EC50,Homo sapiens,40
same,EC50,[26],6.21 µM
same,Activity,Rattus norvegicus [27],139 mg/dL
